Blank lines part the entries; values can stand above or below the molecule they belong to.
Columns and labels:
[1] = target: T1, Integrin alpha-4/beta-1 (Homo sapiens, UniProt P05556+P13612); test: Displacement of [35S]-labeled ligand from VLA4 in human Jurkat cells washed with buffer containing non activating Ca2+ and Mg2+ by competitive binding assay; assay type: cell-based
Method in brief: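 Competition binding in Jurkat cells with a ³⁵S-labeled ligand, VLA-4 held non-activated in Ca²⁺/Mg²⁺ buffer; IC₅₀ reported; data are means of three independent runs or n = 1.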

[2] = target: T1, Integrin alpha-4/beta-1; test: Inhibition of VLA4 in human whole blood
Method in brief: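 Competitive binding run in human whole blood; IC₅₀ read-out.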

[3] = target: T1, Integrin alpha-4/beta-1; test: Displacement of [35S]-labeled ligand from VLA4 in human Jurkat cells washed with buffer containing activating Mn2+ by competitive binding assay; assay type: cell-based
[4] = target: T1, Integrin alpha-4/beta-1; test: Receptor occupancy of VLA4 in whole blood washed with buffer containing activating Mn2+ at 37 degC after 3 hrs; assay type: tissue-based
[5] = Plasma clearance in rat at 5 mg/kg, po; assay type: ADME, organism-based; parameters: dose 5 mg/kg, route oral
[6] = Bioavailability in rat at 5 mg/kg, po; assay type: ADME, organism-based; details: in vivo
[7] = tested on: Rattus norvegicus; test: AUC in rat at 5 mg/kg, po; assay type: ADME, organism-based, Plasma; parameters: dose 5 mg/kg, route oral; details: in vivo
[8] = Cmax in rat at 5 mg/kg, po; assay type: ADME, organism-based; parameters: dose 5 mg/kg, route oral; details: in vivo
[9] = tested on: Rattus norvegicus; test: Receptor occupancy of VLA4 in rat at 5 mg/kg, po after 12 hrs; assay type: functional
Method in brief: (§1)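 Parent acid given orally to rats at 5 mpk; VLA-4 receptor occupancy assayed at 12 h and 24 h after dosing.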

[10] = tested on: Rattus norvegicus; test: Receptor occupancy of VLA4 in rat at 5 mg/kg, po after 24 hrs; assay type: functional; method in brief: as §1
[11] = tested on: Integrin alpha-4/beta-1 (Rattus norvegicus); test: Receptor occupancy of VLA4 in rat whole blood washed with buffer containing non activating Ca2+ and Mg2+ at 37 degC after 12 hrs
[12] = tested on: Integrin alpha-4/beta-1 (Rattus norvegicus); test: Receptor occupancy of VLA4 in rat whole blood washed with buffer containing non activating Ca2+ and Mg2+ at 37 degC after 24 hrs
[13] = tested on: Rattus norvegicus; test: Receptor occupancy of VLA4 in rat at 1.5 mg/kg after 24 hrs; assay type: functional
Method in brief: (§2)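 Ethyl ester prodrug given orally to rats at 1.5 mpk; VLA-4 receptor occupancy measured at 12 h and 24 h post-dose.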

[14] = tested on: Rattus norvegicus; test: Receptor occupancy of VLA4 in rat at 1.5 mg/kg after 12 hrs; assay type: functional; method in brief: as §2

T1 sequence (P05556 whole entry): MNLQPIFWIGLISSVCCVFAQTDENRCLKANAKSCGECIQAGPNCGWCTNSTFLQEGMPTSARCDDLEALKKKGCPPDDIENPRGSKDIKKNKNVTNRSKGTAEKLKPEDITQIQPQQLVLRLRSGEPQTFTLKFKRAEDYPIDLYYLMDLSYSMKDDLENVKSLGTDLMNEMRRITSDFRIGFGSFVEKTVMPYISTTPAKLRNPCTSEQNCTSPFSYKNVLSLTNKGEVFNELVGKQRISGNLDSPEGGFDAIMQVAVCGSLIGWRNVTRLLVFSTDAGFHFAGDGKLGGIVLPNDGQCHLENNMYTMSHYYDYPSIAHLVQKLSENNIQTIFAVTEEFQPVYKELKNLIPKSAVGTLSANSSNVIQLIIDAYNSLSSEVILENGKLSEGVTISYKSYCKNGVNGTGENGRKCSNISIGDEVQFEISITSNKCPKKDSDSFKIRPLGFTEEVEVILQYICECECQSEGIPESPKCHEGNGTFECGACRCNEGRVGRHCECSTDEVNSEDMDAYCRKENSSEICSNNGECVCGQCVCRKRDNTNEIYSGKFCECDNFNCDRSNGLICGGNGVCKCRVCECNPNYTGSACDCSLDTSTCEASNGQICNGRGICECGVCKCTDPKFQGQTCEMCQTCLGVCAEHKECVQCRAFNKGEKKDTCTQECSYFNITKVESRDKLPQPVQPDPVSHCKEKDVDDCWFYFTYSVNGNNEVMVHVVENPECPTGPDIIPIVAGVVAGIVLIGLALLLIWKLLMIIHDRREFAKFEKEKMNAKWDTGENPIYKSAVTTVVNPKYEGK
T1 sequence (P13612 whole entry): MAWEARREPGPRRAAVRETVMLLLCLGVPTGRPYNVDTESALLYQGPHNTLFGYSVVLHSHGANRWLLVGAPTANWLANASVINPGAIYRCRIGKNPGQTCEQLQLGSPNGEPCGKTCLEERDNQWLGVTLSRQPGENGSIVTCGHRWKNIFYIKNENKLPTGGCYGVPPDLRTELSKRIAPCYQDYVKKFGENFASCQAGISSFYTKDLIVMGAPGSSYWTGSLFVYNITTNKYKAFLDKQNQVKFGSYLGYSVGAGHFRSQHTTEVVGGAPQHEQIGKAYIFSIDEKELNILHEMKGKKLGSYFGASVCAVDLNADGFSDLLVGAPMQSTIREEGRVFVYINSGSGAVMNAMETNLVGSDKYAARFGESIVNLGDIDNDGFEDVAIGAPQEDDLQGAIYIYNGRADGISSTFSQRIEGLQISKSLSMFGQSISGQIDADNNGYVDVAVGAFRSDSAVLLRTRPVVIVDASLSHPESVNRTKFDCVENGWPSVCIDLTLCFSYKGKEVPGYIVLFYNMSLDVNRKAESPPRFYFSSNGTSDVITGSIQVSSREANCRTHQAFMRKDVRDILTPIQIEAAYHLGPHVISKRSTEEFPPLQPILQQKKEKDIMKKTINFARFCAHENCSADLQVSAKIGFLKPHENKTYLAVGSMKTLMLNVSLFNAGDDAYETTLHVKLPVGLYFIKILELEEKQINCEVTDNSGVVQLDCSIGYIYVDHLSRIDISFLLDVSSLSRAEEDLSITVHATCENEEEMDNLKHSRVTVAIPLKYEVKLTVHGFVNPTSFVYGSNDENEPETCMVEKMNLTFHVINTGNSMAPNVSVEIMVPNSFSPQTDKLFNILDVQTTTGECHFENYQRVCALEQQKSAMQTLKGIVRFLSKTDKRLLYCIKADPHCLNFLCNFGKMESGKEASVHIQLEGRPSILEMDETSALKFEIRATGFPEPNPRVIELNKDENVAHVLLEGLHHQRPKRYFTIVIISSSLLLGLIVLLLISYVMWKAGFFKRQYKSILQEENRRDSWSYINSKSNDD

SMILES: N#Cc1cccc(S(=O)(=O)N2C[C@H](N3CCCC3)C[C@H]2C(=O)N[C@@H](Cc2ccc(NC(=O)c3c(Cl)cncc3Cl)cc2)C(=O)O)c1
IC50 [1]: 0.22 nM

SMILES: N#Cc1cccc(S(=O)(=O)N2C[C@H](N3CC(F)C3)C[C@H]2C(=O)N[C@@H](Cc2ccc(NC(=O)c3c(Cl)cncc3Cl)cc2)C(=O)O)c1
IC50 [1]: 0.27 nM

SMILES: N#Cc1cccc(S(=O)(=O)N2C[C@H](N3CC[C@H](F)C3)C[C@H]2C(=O)N[C@@H](Cc2ccc(NC(=O)c3c(Cl)cncc3Cl)cc2)C(=O)O)c1
IC50 [1]: 0.24 nM

SMILES: N#Cc1cccc(S(=O)(=O)N2C[C@H](N3CCC(F)(F)CC3)C[C@H]2C(=O)N[C@@H](Cc2ccc(NC(=O)c3c(Cl)cncc3Cl)cc2)C(=O)O)c1
IC50 [1]: 0.22 nM

SMILES: N#Cc1cccc(S(=O)(=O)N2C[C@H](N3CCCC(F)C3)C[C@H]2C(=O)N[C@@H](Cc2ccc(NC(=O)c3c(Cl)cncc3Cl)cc2)C(=O)O)c1 (stereo not given in full)
IC50 [1]: 0.21 nM

SMILES: N#Cc1cccc(S(=O)(=O)N2C[C@H](N3CCC(F)CC3)C[C@H]2C(=O)N[C@@H](Cc2ccc(NC(=O)c3c(Cl)cncc3Cl)cc2)C(=O)O)c1
IC50 [1]: 0.35 nM

SMILES: N#Cc1cccc(S(=O)(=O)N2C[C@H](N3CC(F)(F)C3)C[C@H]2C(=O)N[C@@H](Cc2ccc(NC(=O)c3c(Cl)cncc3Cl)cc2)C(=O)O)c1
IC50 [1]: 0.9 nM

SMILES: CCOC(=O)[C@H](Cc1ccc(NC(=O)c2c(Cl)cncc2Cl)cc1)NC(=O)[C@@H]1C[C@@H](NC2CCC2)CN1S(=O)(=O)c1cccc(C#N)c1
Activity [13]: 25%

SMILES: CCOC(=O)[C@H](Cc1ccc(NC(=O)c2c(Cl)cncc2Cl)cc1)NC(=O)[C@@H]1C[C@@H](N2CCCC(F)(F)C2)CN1S(=O)(=O)c1cccc(C#N)c1
Activity [14]: 88%
Activity [13]: 60%

The remaining molecules from weak to strong by IC50 [1], led by results:

IC50 [1]: 0.15 nM
Activity [4]: 95%
SMILES: N#Cc1cccc(S(=O)(=O)N2C[C@H](NC3CCC3)C[C@H]2C(=O)N[C@@H](Cc2ccc(NC(=O)c3c(Cl)cncc3Cl)cc2)C(=O)O)c1

IC50 [1]: 0.15 nM
SMILES: N#Cc1cccc(S(=O)(=O)N2C[C@H](N3CCC3)C[C@H]2C(=O)N[C@@H](Cc2ccc(NC(=O)c3c(Cl)cncc3Cl)cc2)C(=O)O)c1

IC50 [1]: 0.12 nM
SMILES: N#Cc1cccc(S(=O)(=O)N2C[C@H](N3CC[C@@H](F)C3)C[C@H]2C(=O)N[C@@H](Cc2ccc(NC(=O)c3c(Cl)cncc3Cl)cc2)C(=O)O)c1

IC50 [1]: 0.11 nM
SMILES: N#Cc1cccc(S(=O)(=O)N2C[C@H](N3CCCCC3)C[C@H]2C(=O)N[C@@H](Cc2ccc(NC(=O)c3c(Cl)cncc3Cl)cc2)C(=O)O)c1

IC50 [1]: 0.1 nM
SMILES: N#Cc1cccc(S(=O)(=O)N2C[C@H](N3CCC(F)(F)C3)C[C@H]2C(=O)N[C@@H](Cc2ccc(NC(=O)c3c(Cl)cncc3Cl)cc2)C(=O)O)c1

IC50 [1]: 0.03 nM
IC50 [2]: 0.07 nM
IC50 [3]: 0.02 nM
Activity [4]: 95%
CL/F [5]: > 100 mL/min/kg
bioavailability [6]: < 5%
AUC [7]: 0.05 µM·h
Cmax [8]: 27 nM
Activity [11]: 70%
Activity [12]: 40%
SMILES: N#Cc1cccc(S(=O)(=O)N2C[C@H](N3CCCC(F)(F)C3)C[C@H]2C(=O)N[C@@H](Cc2ccc(NC(=O)c3c(Cl)cncc3Cl)cc2)C(=O)O)c1
Activity [9]: 65%
Activity [10]: 22%

IC50 [1]: 0.02 nM
IC50 [2]: 3.1 nM
SMILES: N#Cc1cccc(S(=O)(=O)N2C[C@H](N(CC(F)(F)F)C3CCC3)C[C@H]2C(=O)N[C@@H](Cc2ccc(NC(=O)c3c(Cl)cncc3Cl)cc2)C(=O)O)c1
